The target of data set [1] is Tau-tubulin kinase 1 (Homo sapiens) (UniProt Q5TCY1). Put plainly: Inhibition of TTBK1 assessed as residual activity at 1 uM relative to control. The method, boiled down:
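Radioactivity-based enzymatic kinase assays run across a 124-kinase profiling panel (Dundee), reporting the remaining kinase activity relative to a control.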

Data set [2] addresses Death-associated protein kinase 1 (Homo sapiens) (UniProt P53355). Put plainly: Inhibition of DAPK1 assessed as residual activity at 10 uM relative to control.
In data set [3] the target is MAP kinase-interacting serine/threonine-protein kinase 2 (Homo sapiens) (UniProt Q9HBH9). Put plainly: Inhibition of MNK2 assessed as residual activity at 10 uM relative to control.
Chain of MAP kinase-interacting serine/threonine-protein kinase 2 (Homo sapiens) (Q9HBH9 whole entry, looked up): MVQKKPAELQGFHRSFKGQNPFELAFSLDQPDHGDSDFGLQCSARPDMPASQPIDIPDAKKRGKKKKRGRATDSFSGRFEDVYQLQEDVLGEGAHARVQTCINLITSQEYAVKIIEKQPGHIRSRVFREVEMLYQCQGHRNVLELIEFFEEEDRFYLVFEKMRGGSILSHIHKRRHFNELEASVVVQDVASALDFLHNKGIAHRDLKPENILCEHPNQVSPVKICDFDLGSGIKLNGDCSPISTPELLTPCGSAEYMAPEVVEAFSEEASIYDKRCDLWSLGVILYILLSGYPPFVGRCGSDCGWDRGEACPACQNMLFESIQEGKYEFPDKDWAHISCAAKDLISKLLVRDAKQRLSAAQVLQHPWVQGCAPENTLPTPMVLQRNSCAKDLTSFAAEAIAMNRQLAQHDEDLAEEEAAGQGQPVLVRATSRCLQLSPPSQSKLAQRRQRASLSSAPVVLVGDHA
The target in data set [4] is Serine/threonine-protein kinase PAK 5 (Homo sapiens) (UniProt Q9P286). Description: Inhibition of PAK5 assessed as residual activity at 10 uM relative to control.
Chain of Serine/threonine-protein kinase PAK 5 (Homo sapiens) (Q9P286 whole entry, looked up): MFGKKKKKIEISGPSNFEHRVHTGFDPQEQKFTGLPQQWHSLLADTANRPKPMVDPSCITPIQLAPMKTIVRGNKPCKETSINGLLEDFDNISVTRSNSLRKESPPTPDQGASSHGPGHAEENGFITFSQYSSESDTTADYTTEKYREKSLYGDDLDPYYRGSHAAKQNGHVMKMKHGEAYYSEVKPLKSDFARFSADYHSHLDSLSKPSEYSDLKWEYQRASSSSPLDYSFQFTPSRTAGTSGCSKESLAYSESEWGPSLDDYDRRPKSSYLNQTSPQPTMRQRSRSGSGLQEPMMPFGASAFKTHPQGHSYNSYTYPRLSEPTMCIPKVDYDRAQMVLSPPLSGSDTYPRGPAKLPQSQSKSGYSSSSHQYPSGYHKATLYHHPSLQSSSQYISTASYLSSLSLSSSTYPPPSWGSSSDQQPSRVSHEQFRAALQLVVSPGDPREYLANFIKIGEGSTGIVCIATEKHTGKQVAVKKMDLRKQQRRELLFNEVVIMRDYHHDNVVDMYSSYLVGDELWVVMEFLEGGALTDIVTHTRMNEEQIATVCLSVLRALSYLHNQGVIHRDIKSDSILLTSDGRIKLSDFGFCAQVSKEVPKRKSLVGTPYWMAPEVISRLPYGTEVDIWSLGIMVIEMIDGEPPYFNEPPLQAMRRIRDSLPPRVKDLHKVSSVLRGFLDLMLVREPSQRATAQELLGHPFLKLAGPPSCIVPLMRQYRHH
For data set [5], the target named is Serine/threonine-protein kinase pim-2 (Homo sapiens) (UniProt Q9P1W9). Put plainly: Inhibition of PIM2 assessed as residual activity at 10 uM relative to control.
Chain of Serine/threonine-protein kinase pim-2 (Homo sapiens) (Q9P1W9 whole entry, looked up): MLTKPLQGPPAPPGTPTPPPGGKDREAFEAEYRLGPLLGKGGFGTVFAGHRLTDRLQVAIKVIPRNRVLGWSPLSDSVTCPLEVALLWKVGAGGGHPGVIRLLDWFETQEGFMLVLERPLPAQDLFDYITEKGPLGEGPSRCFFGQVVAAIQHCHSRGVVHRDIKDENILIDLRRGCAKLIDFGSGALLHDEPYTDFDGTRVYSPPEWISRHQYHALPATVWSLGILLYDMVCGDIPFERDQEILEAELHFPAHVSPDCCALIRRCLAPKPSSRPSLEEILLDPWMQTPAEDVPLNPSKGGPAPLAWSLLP
For data set [6], the system named is Brain. Description: AUClast in Swiss albino mouse brain at 10 mg/kg, po. As to conditions: in vivo. The arrangement: time 0 - last, dose 10 mg/kg, route oral. The data set is classed as ADME, organism-based. The method, boiled down: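 Male Swiss Albino mice were given a single dose, either intravenous at 1 mg/kg or oral at 10 mg/kg. AUClast was measured in plasma and in brain. Half-life, plasma clearance, volume of distribution and oral bioavailability were derived from the plasma data.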

The target of data set [7] is Calcium/calmodulin-dependent protein kinase kinase 2 (Homo sapiens) (UniProt Q96RR4). Put plainly: Inhibition of CAMKKb assessed as residual activity at 1 uM relative to control. The method, boiled down:
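Standard radioactivity-based enzymatic assays were run across a 124-kinase panel (Dundee profiling), with compound at 1 µM. Kinase activity was expressed relative to control.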

For data set [8], the target named is Serine/threonine-protein kinase 16 (Homo sapiens) (UniProt O75716). Put plainly: Inhibition of MPSK1 assessed as residual activity at 1 uM relative to control.
Chain of Serine/threonine-protein kinase 16 (Homo sapiens) (O75716 whole entry): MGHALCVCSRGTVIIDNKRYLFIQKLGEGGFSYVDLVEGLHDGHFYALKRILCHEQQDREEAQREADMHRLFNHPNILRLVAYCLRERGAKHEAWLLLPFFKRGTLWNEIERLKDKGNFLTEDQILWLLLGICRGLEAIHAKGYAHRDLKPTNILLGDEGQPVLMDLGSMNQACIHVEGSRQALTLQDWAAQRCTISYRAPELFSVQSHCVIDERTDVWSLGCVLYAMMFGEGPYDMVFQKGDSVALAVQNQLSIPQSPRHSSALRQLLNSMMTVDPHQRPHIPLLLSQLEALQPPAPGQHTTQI
For data set [9], the target named is Serine/threonine-protein kinase pim-2 (Homo sapiens) (UniProt Q9P1W9). Put plainly: Inhibition of PIM2 assessed as residual activity at 1 uM relative to control.
Data set [10] deals with Serine/threonine-protein kinase pim-3 (Homo sapiens) (UniProt Q86V86). Put plainly: Inhibition of PIM3 assessed as residual activity at 1 uM relative to control.

Molecules are shown by their SMILES.

Chain of Calcium/calmodulin-dependent protein kinase kinase 2 (Homo sapiens) (Q96RR4 2-588 limits assumed): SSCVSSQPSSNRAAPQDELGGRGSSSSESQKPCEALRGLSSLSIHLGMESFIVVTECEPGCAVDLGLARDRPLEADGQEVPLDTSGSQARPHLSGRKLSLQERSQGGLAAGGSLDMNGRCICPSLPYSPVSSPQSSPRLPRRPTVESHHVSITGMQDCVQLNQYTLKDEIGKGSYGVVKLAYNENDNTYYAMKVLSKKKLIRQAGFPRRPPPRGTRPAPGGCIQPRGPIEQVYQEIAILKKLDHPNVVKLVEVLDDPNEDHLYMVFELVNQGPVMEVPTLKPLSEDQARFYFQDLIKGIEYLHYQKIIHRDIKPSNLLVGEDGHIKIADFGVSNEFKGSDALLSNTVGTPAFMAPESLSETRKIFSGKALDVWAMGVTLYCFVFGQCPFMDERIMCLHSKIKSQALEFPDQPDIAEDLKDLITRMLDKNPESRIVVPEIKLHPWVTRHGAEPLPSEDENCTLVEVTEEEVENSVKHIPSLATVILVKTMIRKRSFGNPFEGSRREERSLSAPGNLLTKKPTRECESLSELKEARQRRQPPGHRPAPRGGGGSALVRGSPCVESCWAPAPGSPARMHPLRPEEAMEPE
Chain of Tau-tubulin kinase 1 (Homo sapiens) (Q5TCY1 whole entry): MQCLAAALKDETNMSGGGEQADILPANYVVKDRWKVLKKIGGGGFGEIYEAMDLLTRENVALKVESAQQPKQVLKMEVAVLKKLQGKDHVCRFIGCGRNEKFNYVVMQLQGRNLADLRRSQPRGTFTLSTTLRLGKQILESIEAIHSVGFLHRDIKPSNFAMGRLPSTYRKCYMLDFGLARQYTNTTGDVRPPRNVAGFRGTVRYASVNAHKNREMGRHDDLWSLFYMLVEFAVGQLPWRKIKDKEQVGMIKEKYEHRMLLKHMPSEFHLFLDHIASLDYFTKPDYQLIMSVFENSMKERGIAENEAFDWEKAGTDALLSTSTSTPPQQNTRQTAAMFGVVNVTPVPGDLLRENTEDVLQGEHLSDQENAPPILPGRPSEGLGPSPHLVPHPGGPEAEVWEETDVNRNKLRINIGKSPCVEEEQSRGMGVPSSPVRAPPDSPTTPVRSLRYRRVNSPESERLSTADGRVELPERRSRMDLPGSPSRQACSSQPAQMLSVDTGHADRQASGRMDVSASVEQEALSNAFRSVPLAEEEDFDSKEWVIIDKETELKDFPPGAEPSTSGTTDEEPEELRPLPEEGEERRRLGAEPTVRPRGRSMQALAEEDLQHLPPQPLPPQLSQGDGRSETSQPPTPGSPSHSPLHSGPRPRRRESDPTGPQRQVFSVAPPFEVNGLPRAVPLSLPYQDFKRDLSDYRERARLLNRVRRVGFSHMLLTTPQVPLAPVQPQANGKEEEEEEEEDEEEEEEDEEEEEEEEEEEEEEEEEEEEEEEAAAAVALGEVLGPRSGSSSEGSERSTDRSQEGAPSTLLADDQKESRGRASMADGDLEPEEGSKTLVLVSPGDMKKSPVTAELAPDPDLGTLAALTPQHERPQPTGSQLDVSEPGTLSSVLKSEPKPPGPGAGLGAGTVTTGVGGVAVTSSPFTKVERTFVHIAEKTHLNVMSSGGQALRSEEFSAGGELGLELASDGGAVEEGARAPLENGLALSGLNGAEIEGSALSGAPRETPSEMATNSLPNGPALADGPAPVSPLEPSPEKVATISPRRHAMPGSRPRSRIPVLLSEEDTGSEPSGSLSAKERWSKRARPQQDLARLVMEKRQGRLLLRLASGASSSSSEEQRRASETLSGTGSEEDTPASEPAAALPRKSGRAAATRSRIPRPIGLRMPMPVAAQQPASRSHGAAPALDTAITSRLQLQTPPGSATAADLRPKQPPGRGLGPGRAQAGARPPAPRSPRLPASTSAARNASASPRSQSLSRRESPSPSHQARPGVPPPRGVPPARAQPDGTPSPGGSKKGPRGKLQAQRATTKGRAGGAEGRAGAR

Turning to `COc1cc(N2CCC(N3CCN(C)CC3)CC2)ccc1Nc1ncc(Cl)c(Nc2ccccc2S(=O)(=O)C(C)C)n1` [TAE-684], the Activity came out at 88% in [1]; 79% in data set [2]; 60% in data set [3]; 35% in data set [4]; 107% in data set [5]; 9% in [7]. Besides, the values for the Activity in [8], in [9] and in [10] were 102%, 91% and 106%, respectively. For the same molecule, the AUClast in [6] came out at 14430 ng·h/mL.

(Values after ChEMBL document CHEMBL2010643 (Bioorg Med Chem Lett, 2012).)
